# Compound activity as filed in PubChem BioAssay.
# Sampled rows, rich in hits. Any-hit rate of the full collection: about 1.3%.
# aDG glyco act: alpha-DG glycosylation activation. AID 624168. activation, % at 10 µM. 360,000 tested, 0.22% active. Pro5-aDG cells, alpha-DG glycosylation AlphaScreen (IIH6); 0% Pro5, 100% B10-LARGE cell signal;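 active = activation of at least 8% versus controls, or a plate z-score of at least 8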;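 note: Pro5 are CHO cells carrying HIG-tagged alpha-DG that lacks glycosylation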
# Tn7 DDE FP: disrupts Tn7 cyclic peptide binding to fibrin D-Dimer-E complex; P02675; FP displacement of FITC-Tn7 peptide from fibrin DD(E); 0% = median of compound wells per plate; 370,000 tested, 0.13% active; inhibition, % at 8.3 µM; AID 720508;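 active = inhibition above the mean of compounds falling within the control limits plus 3 SD of them, cut at about 14% in these data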;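 note: 0% = plate median of compound wells and 100% = 10 µM Aha-Tn7 peptide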
# Target sequence (P02675 whole entry, looked up): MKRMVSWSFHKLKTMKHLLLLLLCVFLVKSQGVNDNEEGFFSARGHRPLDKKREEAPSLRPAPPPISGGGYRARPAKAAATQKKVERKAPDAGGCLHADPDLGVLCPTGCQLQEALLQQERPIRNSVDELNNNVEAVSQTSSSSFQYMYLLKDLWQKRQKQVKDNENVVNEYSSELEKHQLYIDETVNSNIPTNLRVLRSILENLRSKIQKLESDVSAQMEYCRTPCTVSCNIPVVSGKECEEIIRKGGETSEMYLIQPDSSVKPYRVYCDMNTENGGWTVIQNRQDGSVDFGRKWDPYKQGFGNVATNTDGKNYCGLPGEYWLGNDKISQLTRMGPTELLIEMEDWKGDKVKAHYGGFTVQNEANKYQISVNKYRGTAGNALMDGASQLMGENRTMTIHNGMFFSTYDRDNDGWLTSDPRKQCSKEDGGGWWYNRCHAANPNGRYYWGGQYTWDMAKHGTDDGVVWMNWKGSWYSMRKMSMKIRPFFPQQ
#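 Assay system: human fibrin DD(E). Input: DD(E) 2 µM final. Medium: Tris buffer with calcium and detergent, pH 7.8. Compound dosing: single point at 8.3 µM. Timing: 10 min plus 3 h, room temperature. Technique: fluorescence polarization of the labelled Tn7 tracer. Read-out: percent inhibition. Replicates: singlicate testing.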
# CendR NRP1 mod: modulators of CendR peptide binding to human neuropilin-1; 360,000 tested, 0.85% active; AID 602438; FAM-RPARPAR peptide binding to NRP-1, fluorescence polarization; inhibition, % at 25 µM; O14786;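 active = inhibition or corrected inhibition above about 18%, plus a signal ratio from 0.5 to 1.5, limit read from the data, passing the limit was not always enough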
# DDE Tn6 FP inh: disrupts Tn6 cyclic peptide binding to fibrin D-Dimer-E complex; inhibition, % at 8.3 µM; Fibrin DD(E) TRITC-Tn6 fluorescence polarization displacement; 370,000 tested, 0.21% active; AID 720509; P02675;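 active = inhibition above a per-campaign cutoff: mean of compounds within control limits plus 3 SD, cut at about 15% in these data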;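 note: 0% = median of all compound wells on the plate and 100% = blocking peptide control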
# Tn7 DDE conf: DD(E)-Tn7 binding inhibition, FP confirmation; shares compounds with Tn7 DDE FP; FP displacement of TRITC-Tn7 peptide from DD(E); 0% set at plate's compound-well median; inhibition, % at 8.3 µM; 460 tested, 5% active; AID 720628;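 active = inhibition above the campaign cutoff, the mean of compounds within control limits plus 3 SD, cut at about 14% in these data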;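 note: 100% = median FP of high control wells holding Aha-Tn7 inhibitor peptide; displacers lower polarization since freed probe rises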
# Tn7 DDE ctr: DD(E)-Tn7 binding inhibition, counter-screen; shares compounds with Tn7 DDE FP; fibrin DD(E), TRITC-Tn7 probe displacement, fluorescence polarization; inhibition, % at 8.3 µM; 460 tested, 3% active;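 active = inhibition above the cutoff, the mean of compounds lying between the control bounds plus 3 SD of those compounds, cut at about 17% in these data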;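 note: 0% = median of compound sample wells and 100% = excess unlabeled Aha-Tn7 peptide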
# Active calls of the source: *; x = not tested or not shown.
SMILES,aDG glyco act,Tn7 DDE FP,CendR NRP1 mod,DDE Tn6 FP inh,Tn7 DDE conf,Tn7 DDE ctr
Cc1ccccc1N=Nc1c(N)[nH]n(-c2ccccc2)c1=O,x,3.2,x,1.3,x,x
CC(=O)Nc1ccc(NC(=O)c2c([N+](=O)[O-])cnn2C)cc1,0.8,14.9*,13.2,5.2,3.5,1.8
Cc1cc2nc3c(=O)[nH]c(=O)[nH]c3nc2c([N+](=O)[O-])c1N,0.0,31.2*,132.3,-5.7,11.3,7.1
Cc1ccc2c(c1)/C(=N/OC(=O)c1ccc(F)cc1)CCS2,-0.2,7.0,4.2,8.2,x,x
CC(C)C(=O)Nc1nnc(COc2ccc(Cl)cc2)s1,-0.1,14.5*,7.2,0.0,-2.6,-4.7
CCCC[C@H]1C2CC(OC(=O)Nc3cccc(Cl)c3)C(C2)[C@H]2CCCCN21 (some centres not stated),x,4.1,x,-4.2,x,x
CCCCN1CCN(C(=O)c2ccc(CNC(=O)c3cccc(Br)c3)cc2)CC1,x,-6.5,x,12.0,x,x
C[C@H]1[C@@H](NC(=O)C#Cc2ccccc2)CC[C@@]23CCCN2C(=O)CCC[C@@H]13,x,-7.0,x,4.8,x,x
Cn1c(CC(=O)Nc2ccccc2Cl)nnc1SCC(=O)Nc1nncs1,0.2,14.1*,-2.5,1.6,-8.1,-10.7
CCCCOC(=O)n1c(=O)oc2ccccc21,-0.4,-1.5,-4.7,0.6,x,x
O=c1[nH][nH]c(C(F)(F)F)c1C=Nc1ccccc1,-0.1,-2.9,-2.0,-2.3,x,x
Cc1ccccc1S(=O)Cc1ccc(C(=O)NC2CCN(Cc3ccccc3)CC2)o1 (configuration not stated),-0.4,14.0*,-4.2,-9.7,5.3,-4.5
C[C@H]1CN[C@@H](CCO)/C1=C\c1ccccc1,0.2,13.9*,-1.3,-1.4,3.0,5.2
O=C(c1ccccc1)c1ccc(O)cc1O,-0.3,33.8*,129.6,0.1,11.9,-12.2
Fc1ccc(CNC(=S)NC2CCCCC2)cc1,0.3,-0.7,2.4,2.6,x,x
C=C1CCN(c2ccc(C(=O)NCc3ccc(C)cc3)cc2[N+](=O)[O-])CC1,0.0,-1.1,-1.4,2.9,x,x
Cn1c(CN2CCCCC2)nc2cc(NC(=O)c3ccc(F)cc3)ccc21,0.5,15.4*,-3.1,-0.9,2.0,1.7
C=CCN(C(=O)CSc1nc2ccsc2c(=O)n1Cc1ccccn1)c1ccccc1,0.4,3.5,-4.3,-2.3,x,x
Cc1ccc(N/C=C/C(=O)c2ccc(C)cc2)cc1,0.2,14.7*,-7.9,4.0,3.4,3.4
CN(C)C(CNC(=O)c1cc(S(=O)(=O)N(C)c2ccc(F)cc2)ccc1Cl)c1cccs1 (configuration not stated),0.1,14.6*,-0.4,1.9,2.6,-0.5
CCCCn1c(N)c(N(CCOC)C(=O)C2CCN(S(=O)(=O)c3ccc(F)cc3)CC2)c(=O)[nH]c1=O,0.1,17.0*,-1.9,-2.3,0.4,-3.6
O=C(CS(=O)(=O)c1ccccc1)N1CCc2ccccc21,-0.1,1.6,-2.5,-4.4,x,x
Cc1ccc(CN2CCCC2(C)C(=O)NC(C)C)cc1 (configuration not stated),0.0,13.9*,9.1,3.4,2.3,2.7
C#CCCC(=O)Nc1sc2c(c1-c1nc3ccccc3s1)CCN(C(C)C)C2,x,16.2*,x,3.6,14.0*,5.6
Cc1ccc(C(=O)NCC(=O)Nc2ccncc2)cc1,0.2,-8.7,-0.7,6.6,x,x
Clc1ccc(-n2c(SCc3cccc4ccccc34)nnc2-c2ccco2)cc1,x,14.5*,x,-9.8,13.3,6.1
Cn1c(=O)c2[nH]c(-c3ccccc3)c(O)c2n(C)c1=O,0.6,17.1*,36.4*,0.8,4.9,-0.9
Cc1cc(C(=O)N2CCCC(N3CCN(c4cccc(C(F)(F)F)c4)CC3)C2)nn1C (configuration not stated),0.2,-2.2,5.3,0.5,x,x
O=c1[nH][nH]c(=O)c2cc([N+](=O)[O-])ccc12,-0.2,-8.0,-0.5,6.7,x,x
